Active and inactive are the calls of the source. No cut-off for these calls is given here.
How the values were obtained:
[1] = system: CAKI-1; assay: Cytotoxicity against human Caki1 cells assessed as growth inhibition after 72 hrs by MTT assay; format: functional; details: CAKI-1, 72 h
[2] = system: CCRF-CEM; assay: Cytotoxicity against human vinblastin-resistant CEM cells assessed as growth inhibition after 72 hrs by MTT assay; format: functional
Method in brief: (§1)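 CEMVbl-100 (vinblastine-selected CEM) was grown in RPMI-1640 with 0.1 µg/mL vinblastine. LoVoDoxo was grown in HAM's F12 with 0.1 µg/mL doxorubicin; parental CEM and LoVo were grown without drug. Media had 10% FBS. 5x10^3 cells were seeded, preincubated 24 h at 37 °C, then exposed 72 h to compound (DMSO <1%). Read-out was MTT; GI50 came from dose-response curves of ≥3 experiments. RI = GI50 resistant / GI50 parental.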

[3] = system: Jurkat; assay: Induction of apoptosis in human Jurkat cells assessed as caspase-9 activation at 500 nM after 6 hrs by plate reader analysis; format: functional, cell-based
Method in brief: (§2)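 Jurkat cells were treated with 500 nM compound for 6 h and 24 h, then lysed. Lysates were incubated with pNA-conjugated substrates: Ac-DEVD (caspase-3), Ac-IETD (caspase-8) and LEHD (caspase-9). pNA release was read at 405 nm and normalized to Bradford protein. Results are expressed as fold increase over untreated control.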

[4] = system: A549; assay: Cytotoxicity against human A549 cells assessed as growth inhibition after 72 hrs by MTT assay; format: functional; details: A549, 72 h
[5] = system: Jurkat; assay: Cell cycle arrest in human Jurkat cells assessed as accumulation at subG1 phase at 0.25 uM after 24 hrs by propidium iodide staining-based flow cytometry (reference value: 5.3%); format: functional
[6] = system: SNB-75; assay: Cytotoxicity against human SNB75 cells assessed as growth inhibition after 72 hrs by MTT assay; format: functional; details: SNB-75, 72 h
Method in brief: (§3)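 NCI 60-cell-line panel screen. Compounds were tested at 5 concentrations in 10-fold dilution (10^-4 to 10^-8 M) across the full panel. GI50 was taken as the molar concentration giving 50% inhibition of net cell growth.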

[7] = system: NCI-H460; assay: Cytotoxicity against human NCI-H460 cells assessed as growth inhibition after 72 hrs by MTT assay; format: functional; details: NCI-H460, 72 h
[8] = system: SNB-19; assay: Cytotoxicity against human SNB19 cells assessed as growth inhibition after 72 hrs by MTT assay; format: functional; details: SNB-19, 72 h; method in brief: as §3
[9] = system: SW-620; assay: Cytotoxicity against human SW620 cells assessed as growth inhibition after 72 hrs by MTT assay; format: functional; details: SW-620, 72 h; method in brief: as §3
[10] = system: M14; assay: Cytotoxicity against human M14 cells assessed as growth inhibition after 72 hrs by MTT assay; format: functional; details: M14, 72 h
[11] = system: 786-0; assay: Cytotoxicity against human 786-0 cells assessed as growth inhibition after 72 hrs by MTT assay; format: functional; details: 786-0, 72 h
[12] = Cytotoxicity against human HCT116 cells assessed as growth inhibition after 72 hrs by MTT assay; format: functional; details: HCT-116, 72 h
[13] = system: LoVo; assay: Resistance index, ratio of GI50 for human LoVo/DX cells to GI50 for human LoVo cells; format: functional; method in brief: as §1
[14] = system: NCI-H522; assay: Cytotoxicity against human NCI-H522 cells assessed as growth inhibition after 72 hrs by MTT assay; format: functional; details: NCI-H522, 72 h; method in brief: as §3
[15] = system: T47D; assay: Cytotoxicity against human T47D cells assessed as growth inhibition after 72 hrs by MTT assay; format: functional; method in brief: as §3
[16] = system: CCRF-CEM; assay: Resistance index, ratio of GI50 for human vinblastin-resistant CEM cells to GI50 for human CEM cells; format: functional; method in brief: as §1
[17] = system: LOX IMVI; assay: Cytotoxicity against human LOXIMVI cells assessed as growth inhibition after 72 hrs by MTT assay; format: functional
[18] = system: Jurkat; assay: Cell cycle arrest in human Jurkat cells assessed as accumulation at subG1 phase at 0.5 uM after 24 hrs by propidium iodide staining-based flow cytometry (reference value: 5.3%); format: functional
[19] = system: A498; assay: Cytotoxicity against human A498 cells assessed as growth inhibition after 72 hrs by MTT assay; format: functional; details: A498, 72 h
[20] = system: RXF 393; assay: Cytotoxicity against human RXF393 cells assessed as growth inhibition after 72 hrs by MTT assay; format: functional; details: RXF 393, 72 h; method in brief: as §3
[21] = Cytotoxicity against human UACC62 cells assessed as growth inhibition after 72 hrs by MTT assay; format: functional; details: UACC-62, 72 h; method in brief: as §3
[22] = Cytotoxicity against human UACC257 cells assessed as growth inhibition after 72 hrs by MTT assay; format: functional; details: UACC-257, 72 h; method in brief: as §3
[23] = system: Jurkat; assay: Induction of apoptosis in human Jurkat cells assessed as loss of plasma membrane asymmetry at 250 to 500 nM after 24 hrs by annexin V-FITC/propidium iodide staining-based flow cytofluorimetric analysis; format: functional, cell-based
Method in brief: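 Jurkat cells were incubated with 250 or 500 nM compound for 6 h or 24 h. They were then double-stained with Annexin V-FITC and propidium iodide and analysed by flow cytometry (488 nm excitation; emission 525 and 585 nm). Mean ± SEM of 3 experiments.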

[24] = system: Malme-3M; assay: Cytotoxicity against human MALME-3M cells assessed as growth inhibition after 72 hrs by MTT assay; format: functional
[25] = system: SK-MEL-5; assay: Cytotoxicity against human SK-MEL-5 cells assessed as growth inhibition after 72 hrs by MTT assay; format: functional; details: SK-MEL-5, 72 h; method in brief: as §3
[26] = system: CCRF-CEM; assay: Cytotoxicity against human CEM cells assessed as growth inhibition after 72 hrs by MTT assay; format: functional
Method in brief: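 Cells were grown in medium with 10% heat-inactivated FBS plus penicillin/streptomycin: RPMI-1640 for Jurkat and CEM, DMEM for A-431, HAM's F12 for LoVo. The doxorubicin-resistant LoVo subclone was kept with 0.1 µg/mL doxorubicin. Cells were seeded at 5x10^3 per well and pre-incubated 24 h at 37 °C.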

[27] = system: Jurkat; assay: Induction of apoptosis in human Jurkat cells assessed as caspase-8 activation at 500 nM after 6 hrs by plate reader analysis; format: functional, cell-based; method in brief: as §2
[28] = system: Jurkat; assay: Induction of ROS generation in human Jurkat cells at 500 nM after 24 hrs by HE/DCFH2-DA staining-based flow cytometry relative to control; format: functional, cell-based
Method in brief: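 Jurkat cells were exposed to 500 nM compound for 24 h, then loaded in HBSS with 2.5 µM hydroethidine or 0.1 µM H2DCFDA for 30 min at 37 °C. Flow cytometry used 488 nm excitation, with emission at 585 nm (HE) or 530 nm (DCF). Mean ± SEM of 3 experiments.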

[29] = Binding affinity to DNA (unknown origin) at compound to DNA ratio 0.01 to 0.04 by linear dichroism method
Method in brief: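 Linear dichroism spectra were recorded at different compound/DNA ratios in 10 mM phosphate buffer, pH 7.2.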

[30] = Cytotoxicity against human NCI-ADR-RES cells assessed as growth inhibition after 72 hrs by MTT assay; format: functional
[31] = Cytotoxicity against human PC3 cells assessed as growth inhibition after 72 hrs by MTT assay; format: functional; details: PC-3, 72 h; method in brief: as §3

Row | Compound | GI50 [1] [µM] | GI50 [2] [µM] | GI50 [4] [µM] | GI50 [6] [µM] | GI50 [7] [µM] | GI50 [8] [µM] | GI50 [9] [µM] | GI50 [10] [µM] | GI50 [11] [µM] | GI50 [12] [µM] | GI50 [14] [µM] | GI50 [15] [µM] | GI50 [17] [µM] | GI50 [19] [µM] | GI50 [20] [µM] | GI50 [21] [µM] | GI50 [22] [µM] | GI50 [24] [µM] | GI50 [25] [µM] | GI50 [30] [µM] | further results
1 | COc1ccc2c(c1)nnc1c3cccnc3[nH]c21 | 0.11 | 1.02 | 7.9 | 0.64 | 1.93 | 7.61 | 0.38 | 1.07 | 0.51 | 0.21 | 1.09 | 0.49 | 0.76 | 8 | 0.66 | 0.91 | 7.49 | 1.06 | 5.85 | 1.79 | Activity [3]: Active; Activity [5]: 27.8%; Ratio [13]: 0.33; Ratio [16]: 1.57; Activity [18]: 39.8%; Activity [23]: Active; GI50 [26]: 0.65 µM; Activity [27]: Active; Activity [28]: Active; Activity [29]: Active
2 | O=Nc1c2cccnc2n2nnc3ccc(Cl)cc3c12 | 0.13 | – | 2.2 | 1.42 | 1.33 | 3.18 | 0.19 | 1.19 | 0.84 | 0.19 | 0.95 | 0.26 | 1.03 | 1.91 | 0.56 | 2.36 | 3.07 | 1.22 | 3.82 | 0.43 | GI50 [31]: 0.74 µM
3 | COc1cc2nnn3c4ncccc4c(N=O)c3c2cc1OC | 0.048 | 0.51 | 13.3 | 2.25 | 2.61 | 3.84 | 0.21 | 1.71 | 0.23 | 0.061 | 4.01 | 0.21 | 0.92 | 15.8 | 0.4 | 2.92 | 4.54 | 2.89 | 12.6 | 0.38 | Activity [3]: Active; Activity [5]: 18.7%; Ratio [13]: 1.11; Ratio [16]: 2.13; Activity [18]: 21.7%; GI50 [31]: 2.36 µM; Activity [23]: Active; GI50 [26]: 0.24 µM; Activity [27]: Active; Activity [28]: Active; Activity [29]: inactive
4 | COc1cc2nnc3c4cccnc4[nH]c3c2cc1OC | 0.18 | – | 7.9 | 1.48 | 2.46 | 2.77 | 0.44 | 1.79 | 0.32 | 0.13 | 2.05 | 0.4 | 1.41 | 2.74 | 0.71 | 2.49 | 3.32 | 2.28 | 7.33 | – | GI50 [31]: 1.49 µM
5 | COc1ccc2c(c1)nnn1c3ncccc3c(N=O)c21 | 0.089 | 0.44 | 10.8 | 0.85 | 1.67 | 6.28 | 0.27 | 1.57 | 0.33 | 0.06 | 1.25 | 0.16 | 0.8 | 1.27 | 0.31 | 0.85 | 8.21 | 0.77 | 5.01 | 1.42 | Activity [3]: Active; Activity [5]: 22.5%; Ratio [13]: 0.51; Ratio [16]: 2; Activity [18]: 39.1%; Activity [23]: Active; GI50 [26]: 0.22 µM; Activity [27]: Active; Activity [28]: Active; Activity [29]: inactive

Source: ChEMBL document CHEMBL3351507, “11H-Pyrido[3',2':4,5]pyrrolo[3,2-c]cinnoline and pyrido[3',2':4,5]pyrrolo[1,2-c][1,2,3]benzotriazine: two new ring systems with antitumor activity” (2014)
